# DNA FID counter: counter-screen for HCV NS3 helicase inhibitors: DNA intercalator displacement; inhibition, % at 7.9 µM; 290,000 tested, 0.17% active; DNA fluorescent intercalator displacement, fluorescence; in the data active = inhibition above about 37%;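 also: higher means more ethidium bromide displaced from hairpin DNA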
# T cruzi repl: T. cruzi replication inhibition. 300,000 tested, 1.4% active. T. cruzi beta-gal in NIH3T3, luminescence, 90 h. inhibition, % (no concentration beside the values);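 active = mean inhibition across valid replicates above about 55%, limit read from the data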;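 also: signal also drops with host cell toxicity which is not excluded here; higher percent means less beta-gal luminescence so fewer parasites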
#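 System: mouse NIH/3T3 fibroblasts infected with β-gal-expressing T. cruzi Tulahuen C4 / Input: NIH/3T3 cells, 5,000 per well / Buffer or medium: Low-serum DMEM with 2% FBS / Probe or stimulus: 5000 reporter trypomastigotes per well / Schedule: ≥90 h infection period, 3 h prior cell attachment / Measured by: GalScreen luminescence, 60 min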
# MEKK3 PB1 HTS: MEKK3-MEK5 PB1 interaction, increase or decrease | Q99759 | bead-based flow cytometry, Alexa488-MEK5 binding to MEKK3; actives lie on both sides; 0 = blocked by unlabeled MEK5, 100 = vehicle | binding response (% of control), % at 10 µM | 290,000 tested, 1.4% active | AID 1529;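 active = binding response more than 3 SD above or below the average of its plate-row segment, actives on both sides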;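 also: Alexa488 bead fluorescence after subtracting the streptavidin-only scavenger bead signal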
# Target sequence (Q99759 whole entry, looked up): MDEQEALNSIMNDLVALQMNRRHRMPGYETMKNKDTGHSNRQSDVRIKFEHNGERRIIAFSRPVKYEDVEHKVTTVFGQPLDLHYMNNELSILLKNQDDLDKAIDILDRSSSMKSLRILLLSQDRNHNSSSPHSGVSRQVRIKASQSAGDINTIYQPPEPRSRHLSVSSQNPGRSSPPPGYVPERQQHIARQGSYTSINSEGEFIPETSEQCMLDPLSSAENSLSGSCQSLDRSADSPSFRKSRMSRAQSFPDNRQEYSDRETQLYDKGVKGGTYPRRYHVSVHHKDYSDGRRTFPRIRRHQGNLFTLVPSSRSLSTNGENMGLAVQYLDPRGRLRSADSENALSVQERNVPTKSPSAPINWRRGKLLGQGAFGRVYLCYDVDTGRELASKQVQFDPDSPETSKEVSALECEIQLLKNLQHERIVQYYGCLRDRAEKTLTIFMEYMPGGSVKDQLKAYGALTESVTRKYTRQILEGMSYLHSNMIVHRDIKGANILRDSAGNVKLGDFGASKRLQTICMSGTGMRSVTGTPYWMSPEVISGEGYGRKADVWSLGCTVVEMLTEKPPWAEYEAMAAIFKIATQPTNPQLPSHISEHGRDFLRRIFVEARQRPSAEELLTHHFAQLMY
# MEKK2mut PB1 HTS: signal of MEK5 binding to mutant human MEKK2 PB1 domain | bead flow cytometry, Alexa488-MEK5 binding to MEKK2 mutant | percent response, % at 10 µM | 290,000 tested, 0.35% active; in the data active = percent response above about 24%, passing the limit was not always enough
# HCV NS3 hel inh: blocks Hepatitis C virus NS3 helicase unwinding. NS3 helicase DNA unwinding, Cy5 molecular beacon fluorescence. inhibition, % at 10.9 µM. 290,000 tested, 0.56% active. AID 1800;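 active = inhibition above the mean of all tested compounds plus 3 SD, set per campaign, cut at about 35% in these data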
#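 assay system = NS3 helicase fragment of HCV | buffer or medium = MOPS pH 6.5, MgCl2, DTT, Tween20, BSA | timing = 60 min unwinding reaction at 25 °C after ATP addition | signal = Cy5 beacon fluorescence read at start and 1 h | read-out basis = % inhibition of unwinding | control set = low DMSO, high thioflavine S at 110 µM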
# MEKK2 WT-MEK5: raises or lowers MEK5 binding to wildtype human MEKK2 PB1 domain | Q9Y2U5 | bead flow cytometry, Alexa488-MEK5 binding to MEKK2 WT; actives lie on both sides | binding response (% of control), % at 10 µM | 290,000 tested, 1.1% active | AID 1531; in the data active = binding response below about 67% or above about 130%
# MEKK2wt confirm: raises or lowers MEK5 binding to wildtype human MEKK2, retest | shares compounds with MEKK3 PB1 HTS | bead flow cytometry, Alexa488-MEK5 binding to MEKK2 WT; actives lie on both sides | binding response (% of control), % at 10 µM | 5,900 tested, 2.4% active; in the data active = binding response below about 16% or above about 210%; inactive = in between
# MEKK2mut confirm: signal of MEK5 binding to mutant human MEKK2, retest | shares compounds with MEKK3 PB1 HTS | bead flow cytometry, Alexa488-MEK5 binding to MEKK2 mutant | percent response, % at 10 µM | 5,900 tested, 2% active | AID 1893; in the data active = percent response mostly above about 71%, no sharp cut-off; inactive = mostly below about 38%;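 also: higher means compound restores mutant binding toward wildtype level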
# MEKK3-MEK5 inh: MEKK3-MEK5 PB1 inhibition, single concentration confirmation; shares compounds with MEKK3 PB1 HTS; bead flow cytometry, Alexa488-MEK5 binding to MEKK3; active compounds read low; binding response (% of control), % at 10 µM; 5,900 tested, 1.8% active;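 active = binding response below 72% of control, or above a set upper limit, though filed actives all read lower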;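 also: lower values mean stronger disruption of MEK5 binding to MEKK3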
# A number is an active result; 0 = inactive; - = no result given; [ ] = another dose, or the depositor's remark. This is a sample that favours compounds with a hit; in the whole collection about 4.1% have one here.
SMILES,DNA FID counter,T cruzi repl,MEKK3 PB1 HTS,MEKK2mut PB1 HTS,HCV NS3 hel inh,MEKK2 WT-MEK5,MEKK2wt confirm,MEKK2mut confirm,MEKK3-MEK5 inh
CN(C)CCCN1c2ccccc2CCc2ccccc21,0,0,0,0,0,0,-,-,-
N/C(Cc1ccc([N+](=O)[O-])cc1)=N\OC(=O)Cc1ccccc1,0,0,53[inhibitor],0,0,0,0,0,0
CCCCN(CCCC)S(=O)(=O)c1ccc(NC(=O)Cc2cccs2)cc1,0,0,0,0,0,143,0,0,0
Cc1ccc(-c2nc(C#N)c(NCc3cccc4c3OCO4)o2)cc1,0,0,70.0[inhibitor],0,0,0,0,0,0
COc1ccc(C)cc1NC(=O)C(NC(=O)c1cc(OC)c(OC)c(OC)c1)C(C)C (stereo unspecified),0,0,0,0,0,0,-,-,-
COc1ccccc1NC(=O)Cn1nnc(-c2ccccc2NC(=O)c2cc3ccccc3oc2=O)n1,0,0,76[inhibitor],0,0,0,0,0,0
CN(C)CCNc1nc2sc3c(c2c(=O)n1Cc1ccccc1)CCCCC3,0,0,0,0,0,149,0,0,0
Cc1ccccc1OCCC(=O)OCC(=O)Nc1c(C)nn(-c2ccccc2)c1C,-,0,-,-,-,-,-,-,-
CC(C)(C)c1ccc(/C=C(\C#N)C(=O)NC2CC2)cc1,-,0,-,-,-,-,-,-,-
COc1ccccc1C(=O)NNC(=O)C1CCCO1 (stereo unspecified),0,0,0,0,0,0,-,-,-
CC(C)(C)c1ccc(S(=O)(=O)n2c(CN3CCOCC3)nc3ccccc32)cc1,0,0,125,0,0,0,0,0,0
O=C(Nc1ccc(S(=O)(=O)N2CCCCC2)cc1)c1ccc(CN2CCOCC2)cc1,0,0,74[inhibitor],0,0,0,0,0,0
COC(=O)CSC1=C(C#N)C(c2ccc3c(c2)OCO3)C2=C(CCCC2=O)N1 (stereo unspecified),0,0,0,0,0,0,-,-,-
Cc1nc(NC(=O)CCN2C(=O)C3CC=CCC3C2=O)sc1C (stereo unspecified),0,0,0,0,0,0,-,-,-
O=C(Nc1ccncc1)Nc1ccc(Cl)cc1,0,0,0,0,0,0,-,-,-
CN(C)CCN(C(=O)c1ccccc1Cl)c1nc2c(Cl)cccc2s1,0,0,0,0,0,0,-,-,-
O=[N+]([O-])c1ccc(O)c(C=Nc2ccc3c(c2)OCCO3)c1,0,0,142,0,0,0,0,0,0
